Measured values: ChEMBL document CHEMBL3286116, “Synthesis, biological evaluation and structure-activity correlation study of a series of imidazol-based compounds as Candida albicans inhibitors” (Eur J Med Chem, 2014)

Key:
Type in all cases: functional
[1] = system: Candida albicans; assay: Antifungal activity against Candida albicans ATCC 90028 after 48 hrs by CLSI broth microdilution method; details: ATCC 90028, 48 h
Outline: (§1)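 Yeast CLSI broth microdilution (M27-A3). Compounds dissolved in DMSO at 100× the top test concentration, then diluted as serial two-fold dilutions in RPMI 1640 to final 0.125–64. Inoculum was 1.0–1.5 × 10^3 cells mL−1, incubated at 35 °C and read for growth at 48 h. MIC is the lowest concentration giving ≥50% growth inhibition versus growth control. Reported as the median of five replicates and as the geometric mean.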

[2] = system: Candida albicans; assay: Antifungal activity against Candida albicans ATCC 20891 after 48 hrs by CLSI broth microdilution method; details: ATCC 20891, 48 h; outline: as §1
[3] = system: Candida albicans; assay: Antifungal activity against Candida albicans PMC 1011 after 48 hrs by CLSI broth microdilution method; details: PMC 1011, 48 h; outline: as §1
[4] = system: Pichia kudriavzevii; assay: Antifungal activity against Candida krusei DSM 6128 after 48 hrs by CLSI broth microdilution method; details: DSM 6128, 48 h; outline: as §1
[5] = system: Pichia kudriavzevii; assay: Antifungal activity against Candida krusei PMC 0613 after 48 hrs by CLSI broth microdilution method; details: PMC 0613, 48 h; outline: as §1
[6] = system: Candida tropicalis; assay: Antifungal activity against Candida tropicalis PMC 0910 after 48 hrs by CLSI broth microdilution method; details: PMC 0910, 48 h; outline: as §1
[7] = system: Candida tropicalis; assay: Antifungal activity against Candida tropicalis DSM 11953 after 48 hrs by CLSI broth microdilution method; details: DSM 11953, 48 h; outline: as §1
[8] = system: Candida parapsilosis; assay: Antifungal activity against Candida parapsilosis DSM 11224 after 48 hrs by CLSI broth microdilution method; details: Lodderomyces parapsilosis, DSM 11224, 48 h; outline: as §1
[9] = system: Candida parapsilosis; assay: Antifungal activity against Candida parapsilosis ATCC 22019 after 48 hrs by CLSI broth microdilution method; details: Lodderomyces parapsilosis, ATCC 22019, 48 h; outline: as §1
[10] = system: Nakaseomyces glabratus; assay: Antifungal activity against Candida glabrata PMC 0805 after 48 hrs by CLSI broth microdilution method; details: PMC 0805, 48 h; outline: as §1
[11] = system: Nakaseomyces glabratus; assay: Antifungal activity against Candida glabrata PMC 0807 after 48 hrs by CLSI broth microdilution method; details: PMC 0807, 48 h; outline: as §1
[12] = system: Cryptococcus neoformans; assay: Antifungal activity against Cryptococcus neoformans PMC 2123 after 72 hrs by CLSI broth microdilution method; details: PMC 2123, 72 h
Outline: (§2)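 Cryptococcus neoformans tested by CLSI broth microdilution in RPMI 1640, with serial two-fold dilutions from DMSO stocks at 100× the top concentration, final 0.125–64. Inoculum was 1.0–1.5 × 10^3 cells mL−1 at 35 °C, with growth read at 72 h. MIC is the lowest concentration with ≥50% growth inhibition versus control. Median of five replicates, plus geometric mean.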

[13] = system: Cryptococcus neoformans; assay: Antifungal activity against Cryptococcus neoformans PMC 2136 after 72 hrs by CLSI broth microdilution method; details: PMC 2136, 72 h; outline: as §2
[14] = system: Cryptococcus neoformans; assay: Antifungal activity against Cryptococcus neoformans PMC 2115 after 72 hrs by CLSI broth microdilution method; details: PMC 2115, 72 h; outline: as §2
[15] = system: Cryptococcus neoformans; assay: Antifungal activity against Cryptococcus neoformans PMC 2103 after 72 hrs by CLSI broth microdilution method; details: PMC 2103, 72 h; outline: as §2
[16] = system: Cryptococcus neoformans; assay: Antifungal activity against Cryptococcus neoformans PMC 2107 after 72 hrs by CLSI broth microdilution method; details: PMC 2107, 72 h; outline: as §2
[17] = system: Cryptococcus neoformans; assay: Antifungal activity against Cryptococcus neoformans PMC 2102 after 72 hrs by CLSI broth microdilution method; details: PMC 2102, 72 h; outline: as §2
[18] = system: Cryptococcus neoformans; assay: Antifungal activity against Cryptococcus neoformans DSM 11959 after 72 hrs by CLSI broth microdilution method; details: DSM 11959, 72 h; outline: as §2
[19] = system: Cryptococcus neoformans; assay: Antifungal activity against Cryptococcus neoformans PMC 2111 after 72 hrs by CLSI broth microdilution method; details: PMC 2111, 72 h; outline: as §2
[20] = system: Trichophyton mentagrophytes; assay: Antifungal activity against Trichophyton mentagrophytes DSM 4870 after 72 hrs by CLSI broth microdilution method; details: DSM 4870, 72 h
Outline: (§3)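 Dermatophytes tested by CLSI broth microdilution for filamentous fungi (M38-A2). Serial two-fold dilutions of DMSO-dissolved compound in RPMI 1640, final 0.125–64. Inoculum was 0.4–5 × 10^4 CFU mL−1, incubated at 35 °C and read at 72 h. MIC80 is the lowest concentration giving ≥80% growth inhibition versus growth control. Median of five replicates, plus geometric mean.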

[21] = system: Trichophyton mentagrophytes; assay: Antifungal activity against Trichophyton mentagrophytes PMC 6515 after 72 hrs by CLSI broth microdilution method; details: PMC 6515, 72 h; outline: as §3
[22] = system: Trichophyton mentagrophytes; assay: Antifungal activity against Trichophyton mentagrophytes PMC 6531 after 72 hrs by CLSI broth microdilution method; details: PMC 6531, 72 h; outline: as §3
[23] = system: Trichophyton mentagrophytes; assay: Antifungal activity against Trichophyton mentagrophytes PMC 6509 after 72 hrs by CLSI broth microdilution method; details: PMC 6509, 72 h; outline: as §3
[24] = system: Trichophyton mentagrophytes; assay: Antifungal activity against Trichophyton mentagrophytes PMC 6503 after 72 hrs by CLSI broth microdilution method; details: PMC 6503, 72 h; outline: as §3
[25] = system: Trichophyton mentagrophytes; assay: Antifungal activity against Trichophyton mentagrophytes PMC 6552 after 72 hrs by CLSI broth microdilution method; details: PMC 6552, 72 h; outline: as §3
[26] = system: Nannizzia gypsea; assay: Antifungal activity against Microsporum gypseum PMC 7303 after 72 hrs by CLSI broth microdilution method; details: PMC 7303, 72 h; outline: as §3
[27] = system: Nannizzia gypsea; assay: Antifungal activity against Microsporum gypseum PMC 7331 after 72 hrs by CLSI broth microdilution method; details: PMC 7331, 72 h; outline: as §3
[28] = system: Nannizzia gypsea; assay: Antifungal activity against Microsporum gypseum DSM 3824 after 72 hrs by CLSI broth microdilution method; details: DSM 3824, 72 h; outline: as §3
[29] = system: Candida albicans; assay: Antifungal activity against Candida albicans ATCC 24433 after 48 hrs by CLSI broth microdilution method; details: ATCC 24433, 48 h; outline: as §1
[30] = system: Candida albicans; assay: Antifungal activity against Candida albicans ATCC 3153 after 48 hrs by CLSI broth microdilution method; details: ATCC 3153, 48 h; outline: as §1
[31] = system: Candida albicans; assay: Antifungal activity against Candida albicans ATCC 10231 after 48 hrs by CLSI broth microdilution method; details: ATCC 10231, 48 h; outline: as §1
[32] = system: Candida albicans; assay: Antifungal activity against Candida albicans ATCC 76615 after 48 hrs by CLSI broth microdilution method; details: ATCC 76615, 48 h; outline: as §1
[33] = system: Candida albicans; assay: Antifungal activity against Candida albicans ATCC 10261 after 48 hrs by CLSI broth microdilution method; details: ATCC 10261, 48 h; outline: as §1

O=C(OC(Cn1ccnc1)c1ccc(F)cc1)N1CCN(c2ccc([N+](=O)[O-])cc2)CC1 (centres undefined)
64 µg/mL: MIC50 [4] | MIC50 [10] | MIC50 [11] | MIC50 [14] | MIC80 [20] | MIC80 [21] | MIC80 [22] | MIC80 [23] | MIC80 [28]
32 µg/mL: MIC50 [6] | MIC50 [17] | MIC80 [24] | MIC80 [25] | MIC80 [26] | MIC80 [27] | MIC50 [29] | MIC50 [31]
4 µg/mL: MIC50 [8]
16 µg/mL: MIC50 [5] | MIC50 [9] | MIC50 [13] | MIC50 [16] | MIC50 [18] | MIC50 [19] | MIC50 [30]
128 µg/mL: MIC50 [7] | MIC50 [12] | MIC50 [32]
8 µg/mL: MIC50 [1] | MIC50 [2] | MIC50 [3] | MIC50 [15] | MIC50 [33]

O=C(O[C@@H](Cn1ccnc1)c1ccc(Cl)cc1)N1CCN(c2ccc(Cl)cc2)CC1
4 µg/mL: MIC50 [1] | MIC50 [3] | MIC50 [14] | MIC50 [17] | MIC80 [21] | MIC80 [24] | MIC50 [30] | MIC50 [33]
1 µg/mL: MIC50 [9]
32 µg/mL: MIC50 [11]
2 µg/mL: MIC50 [12] | MIC50 [13] | MIC50 [15] | MIC50 [16] | MIC50 [18] | MIC50 [19]
128 µg/mL: MIC50 [4]
16 µg/mL: MIC50 [6] | MIC80 [27]
64 µg/mL: MIC50 [7]
8 µg/mL: MIC50 [2] | MIC50 [5] | MIC50 [8] | MIC50 [10] | MIC80 [20] | MIC80 [22] | MIC80 [23] | MIC80 [25] | MIC80 [26] | MIC80 [28] | MIC50 [29] | MIC50 [31] | MIC50 [32]

O=C(OC(Cn1ccnc1)c1ccc(F)cc1)N1CCN(c2ncccc2[N+](=O)[O-])CC1 (centres undefined)
2 µg/mL: MIC50 [8] | MIC50 [13] | MIC50 [15]
64 µg/mL: MIC80 [23] | MIC80 [26] | MIC50 [32]
16 µg/mL: MIC50 [4] | MIC50 [6] | MIC50 [9] | MIC50 [12] | MIC50 [14] | MIC50 [30] | MIC50 [31]
8 µg/mL: MIC50 [2] | MIC50 [10] | MIC50 [17] | MIC50 [19] | MIC50 [29] | MIC50 [33]
1 µg/mL: MIC50 [16]
32 µg/mL: MIC50 [7] | MIC50 [11] | MIC80 [20] | MIC80 [21] | MIC80 [22] | MIC80 [24] | MIC80 [25] | MIC80 [27] | MIC80 [28]
4 µg/mL: MIC50 [1] | MIC50 [3] | MIC50 [5] | MIC50 [18]
